Legend:
Type in all cases: toxicity, cell-based
[1] = test system: Fibroblast; assay: Incucyte cell viability with human fibroblast; details: 10 µM, compound concentration 10 uM; further: filed as whole numbers so only -1 and 0 and 1 occur
[2] = test system: HEK-293T; assay: Incucyte cell viability with HEK293T; details: human, 10 µM, compound concentration 10 uM; further: filed as whole numbers so only -1 and 0 and 1 occur
[3] = test system: HEK-293T; assay: Multiplex assay against HEK293T; details: human;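 on Population Tubulin-Different-Phenotype (%): share of the cells with healthy nuclei that show this phenotype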
Procedure, shortened: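 With compound added, live cells were imaged on a CQ1 microscope at 37°C and 5% CO2; staining with Hoechst33342, BioTracker Green Microtubule Cytoskeleton Dye, MitoTracker Red and Annexin V Alexa Fluor 680 had been done at seeding. The CellPathfinder machine-learning gating scheme split cells into Hoechst high-intensity objects or normal cells, normal cells into healthy, pyknosed or fragmented nuclei, and pyknosed cells into mitotic or apoptotic. The tubulin, mitochondrial-mass and membrane-permeability phenotypes are per cents of healthy-nucleus cells.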

[4] = 6 h, replicate number 1, timepoint 6 hours
[5] = 12 h, replicate number 1, timepoint 12 hours
[6] = 18 h, replicate number 1, timepoint 18 hours
[7] = 24 h, replicate number 1, timepoint 24 hours
[8] = 12 h, 1 µM, compound concentration 1 uM, replicate 1
[9] = 12 h, 1 µM, compound concentration 1 uM, replicate 2
[10] = 12 h, 10 µM, compound concentration 10 uM, replicate 1
[11] = 12 h, 10 µM, compound concentration 10 uM, replicate 2
[12] = 24 h, 1 µM, compound concentration 1 uM, replicate 1
[13] = 24 h, 1 µM, compound concentration 1 uM, replicate 2
[14] = 24 h, 10 µM, compound concentration 10 uM, replicate 1
[15] = 24 h, 10 µM, compound concentration 10 uM, replicate 2
[16] = 48 h, 1 µM, compound concentration 1 uM, replicate 1
[17] = 48 h, 1 µM, compound concentration 1 uM, replicate 2
[18] = 48 h, 10 µM, compound concentration 10 uM, replicate 1
[19] = 48 h, 10 µM, compound concentration 10 uM, replicate 2

Nc1ccc(C(=O)Nc2cccc(-c3nc(N4CCOCC4)c4oc5ncccc5c4n3)c2)cn1
Growth Rate ([1]; 0 h, replicate number 1, timepoint 0 hours): 0 | Growth Rate [1, 4]: 0 | Growth Rate [1, 5]: 0 | Growth Rate [1, 6]: 0 | Growth Rate ([1]; 18 h, replicate number 2, timepoint 18 hours): 1 | Growth Rate [1, 7]: 0 | Growth Rate ([2]; 0 h, replicate number 2, timepoint 0 hours): 0 | Growth Rate [2, 4]: 0 | Growth Rate [2, 5]: 0 | Growth Rate [2, 6]: 0 | Growth Rate [2, 7]: 0 | Population Apoptotic (%) [3, 8]: 66% | Population Fragmented Nuclei (%) [3, 8]: 24% | Population Healthy Nuclei (%) [3, 8]: 15% | Population Hoechst High Intensity Objects (%) [3, 8]: 19% | Population Mitochondria Different-Phenotype (%) [3, 8]: 94% | Population Mitotic Cells (%) [3, 8]: 33% | Population Normal (%) [3, 8]: 80% | Population Pyknosed Nuclei (%) [3, 8]: 60% | Population Tubulin-Different-Phenotype (%) [3, 8]: 94% | Population Apoptotic (%) [3, 9]: 34% | Population Fragmented Nuclei (%) [3, 9]: 8% | Population Healthy Nuclei (%) [3, 9]: 10% | Population Hoechst High Intensity Objects (%) [3, 9]: 8% | Population Mitochondria Different-Phenotype (%) [3, 9]: 46% | Population Mitotic Cells (%) [3, 9]: 65% | Population Normal (%) [3, 9]: 91% | Population Pyknosed Nuclei (%) [3, 9]: 81% | Population Tubulin-Different-Phenotype (%) [3, 9]: 80% | Total Cell Count [3, 9]: 149 | Population Apoptotic (%) [3, 10]: 83% | Population Fragmented Nuclei (%) [3, 10]: 44% | Population Healthy Nuclei (%) [3, 10]: 5% | Population Hoechst High Intensity Objects (%) [3, 10]: 25% | Population Mitochondria Different-Phenotype (%) [3, 10]: 100% | Population Mitotic Cells (%) [3, 10]: 16% | Population Normal (%) [3, 10]: 74% | Population Pyknosed Nuclei (%) [3, 10]: 49% | Population Tubulin-Different-Phenotype (%) [3, 10]: 76% | Total Cell Count [3, 10]: 385 | Population Apoptotic (%) [3, 11]: 53% | Population Fragmented Nuclei (%) [3, 11]: 15% | Population Healthy Nuclei (%) [3, 11]: 13% | Population Hoechst High Intensity Objects (%) [3, 11]: 8% | Population Mitochondria Different-Phenotype (%) [3, 11]: 75% | Population Mitotic Cells (%) [3, 11]: 46% | Population Normal (%) [3, 11]: 91% | Population Pyknosed Nuclei (%) [3, 11]: 70% | Population Tubulin-Different-Phenotype (%) [3, 11]: 70% | Total Cell Count [3, 11]: 330 | Population Apoptotic (%) [3, 12]: 64% | Population Fragmented Nuclei (%) [3, 12]: 22% | Population Healthy Nuclei (%) [3, 12]: 17% | Population Hoechst High Intensity Objects (%) [3, 12]: 19% | Population Mitochondria Different-Phenotype (%) [3, 12]: 95% | Population Mitotic Cells (%) [3, 12]: 35% | Population Normal (%) [3, 12]: 80% | Population Pyknosed Nuclei (%) [3, 12]: 59% | Population Tubulin-Different-Phenotype (%) [3, 12]: 90% | Total Cell Count [3, 12]: 147 | Population Apoptotic (%) [3, 13]: 40% | Population Fragmented Nuclei (%) [3, 13]: 3% | Population Healthy Nuclei (%) [3, 13]: 37% | Population Hoechst High Intensity Objects (%) [3, 13]: 8% | Population Mitochondria Different-Phenotype (%) [3, 13]: 68% | Population Mitotic Cells (%) [3, 13]: 59% | Population Normal (%) [3, 13]: 91% | Population Pyknosed Nuclei (%) [3, 13]: 58% | Population Tubulin-Different-Phenotype (%) [3, 13]: 96% | Total Cell Count [3, 13]: 171 | Population Apoptotic (%) [3, 14]: 80% | Population Fragmented Nuclei (%) [3, 14]: 45% | Population Healthy Nuclei (%) [3, 14]: 7% | Population Hoechst High Intensity Objects (%) [3, 14]: 21% | Population Mitochondria Different-Phenotype (%) [3, 14]: 100% | Population Mitotic Cells (%) [3, 14]: 19% | Population Normal (%) [3, 14]: 78% | Population Pyknosed Nuclei (%) [3, 14]: 47% | Population Tubulin-Different-Phenotype (%) [3, 14]: 79% | Total Cell Count [3, 14]: 389 | Population Apoptotic (%) [3, 15]: 67% | Population Fragmented Nuclei (%) [3, 15]: 15% | Population Healthy Nuclei (%) [3, 15]: 15% | Population Hoechst High Intensity Objects (%) [3, 15]: 8% | Population Mitochondria Different-Phenotype (%) [3, 15]: 81% | Population Mitotic Cells (%) [3, 15]: 32% | Population Normal (%) [3, 15]: 91% | Population Pyknosed Nuclei (%) [3, 15]: 69% | Population Tubulin-Different-Phenotype (%) [3, 15]: 50% | Total Cell Count [3, 15]: 315 | Population Apoptotic (%) [3, 16]: 67% | Population Fragmented Nuclei (%) [3, 16]: 27% | Population Healthy Nuclei (%) [3, 16]: 31% | Population Hoechst High Intensity Objects (%) [3, 16]: 20% | Population Mitochondria Different-Phenotype (%) [3, 16]: 82% | Population Mitotic Cells (%) [3, 16]: 32% | Population Normal (%) [3, 16]: 79% | Population Pyknosed Nuclei (%) [3, 16]: 40% | Population Tubulin-Different-Phenotype (%) [3, 16]: 86% | Total Cell Count [3, 16]: 183 | Population Apoptotic (%) [3, 17]: 61% | Population Fragmented Nuclei (%) [3, 17]: 6% | Population Healthy Nuclei (%) [3, 17]: 55% | Population Hoechst High Intensity Objects (%) [3, 17]: 8% | Population Mitochondria Different-Phenotype (%) [3, 17]: 49% | Population Mitotic Cells (%) [3, 17]: 38% | Population Normal (%) [3, 17]: 91% | Population Pyknosed Nuclei (%) [3, 17]: 38% | Population Tubulin-Different-Phenotype (%) [3, 17]: 92% | Total Cell Count [3, 17]: 187 | Population Apoptotic (%) [3, 18]: 75% | Population Fragmented Nuclei (%) [3, 18]: 51% | Population Healthy Nuclei (%) [3, 18]: 10% | Population Hoechst High Intensity Objects (%) [3, 18]: 28% | Population Mitochondria Different-Phenotype (%) [3, 18]: 97% | Population Mitotic Cells (%) [3, 18]: 24% | Population Normal (%) [3, 18]: 71% | Population Pyknosed Nuclei (%) [3, 18]: 38% | Population Tubulin-Different-Phenotype (%) [3, 18]: 60% | Total Cell Count [3, 18]: 484 | Population Apoptotic (%) [3, 19]: 73% | Population Fragmented Nuclei (%) [3, 19]: 17% | Population Healthy Nuclei (%) [3, 19]: 18% | Population Hoechst High Intensity Objects (%) [3, 19]: 8% | Population Mitochondria Different-Phenotype (%) [3, 19]: 84% | Population Mitotic Cells (%) [3, 19]: 26% | Population Normal (%) [3, 19]: 91% | Population Pyknosed Nuclei (%) [3, 19]: 64% | Population Tubulin-Different-Phenotype (%) [3, 19]: 55% | Total Cell Count [3, 19]: 304
